Experiments:
[1] = target: T1, Human immunodeficiency virus type 1 integrase (Human immunodeficiency virus 1, UniProt Q7ZJM1); experiment: Inhibition of HIV-1 integrase-mediated 3'-processing activity using [32P]-labeled oligonucleotide as substrate after 2 hrs by densitometric analysis
How it was run: (§1)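 400 nM integrase with 20 nM [γ-32P]-labeled DNA in 50 mM MOPS pH 7.2, 7.5 mM MgCl2, 14 mM 2-mercaptoethanol; compounds in DMSO. The substrate for 3′-processing was 21T/21B duplex, and for strand transfer the precleaved 19T/21B duplex. Reactions ran 2 h at 37 °C and were quenched with formamide/SDS loading buffer.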

[2] = target: T1, Human immunodeficiency virus type 1 integrase; experiment: Inhibition of HIV-1 integrase-mediated strand transfer activity using [32P]-labeled oligonucleotide as substrate after 2 hrs by densitometric analysis; how it was run: as §1
HOS = experiment: Cytotoxicity against HOS cells assessed as reduction in ATP level after 48 hrs by luciferase reporter gene assay; type: cell-based; conditions: human
How it was run: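 HOS cells in DMEM with 5% FBS and 5% newborn calf serum, seeded 4000 per well the day before, exposed to compound for 48 h at 37 °C. Cells lysed and ATP measured with a luciferase (ATPlite) read-out. Signal normalized to untreated cells; CC50 from regression fit.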

[3] = tested on: Human immunodeficiency virus 1; experiment: Antiviral activity against Human immunodeficiency virus 1 harboring integrase N155H mutant infected in HOS cells preincubated for 3 hrs followed by viral infection measured after 48 hrs by luciferase reporter gene assay; type: functional, organism-based; conditions: Human immunodeficiency virus 1, HOS
How it was run: (§2)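 VSV-g-pseudotyped single-round HIV-1 luciferase vector (pNLNgoMIVR-ΔLUC; IN mutants made by site-directed mutagenesis), produced by 293T transfection. HOS cells seeded the day before, given compound over 10 μM to 0.0005 μM (11 serial dilutions), 3 h at 37 °C, then virus added; 48 h at 37 °C. Luciferase read-out normalized to no-compound infectivity; EC50 from regression fit.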

[4] = tested on: Human immunodeficiency virus 1; experiment: Antiviral activity against wild-type Human immunodeficiency virus 1 infected in HOS cells preincubated for 3 hrs followed by viral infection measured after 48 hrs by luciferase reporter gene assay; type: functional, organism-based; conditions: Human immunodeficiency virus 1, HOS; how it was run: as §2
[5] = tested on: Human immunodeficiency virus 1; experiment: Antiviral activity against Human immunodeficiency virus 1 harboring integrase G140S/Q148H double mutant infected in HOS cells preincubated for 3 hrs followed by viral infection measured after 48 hrs by luciferase reporter gene assay; type: functional, organism-based; conditions: Human immunodeficiency virus 1, HOS; how it was run: as §2
[6] = Selectivity index, ratio of CC50 for HOS cells to EC50 for wild-type Human immunodeficiency virus 1
[7] = tested on: Human immunodeficiency virus 1; experiment: Antiviral activity against Human immunodeficiency virus 1 harboring integrase Y143R mutant infected in HOS cells preincubated for 3 hrs followed by viral infection measured after 48 hrs by luciferase reporter gene assay; type: functional, organism-based; conditions: Human immunodeficiency virus 1, HOS; how it was run: as §2
[8] = tested on: Human immunodeficiency virus 1; experiment: Ratio of EC50 for Human immunodeficiency virus 1 harboring integrase N155H mutant to EC50 for wild-type Human immunodeficiency virus 1; type: functional
[9] = tested on: Human immunodeficiency virus 1; experiment: Ratio of raltegravir EC50 to compound EC50 for Human immunodeficiency virus 1 harboring integrase E138K/Q148K double mutant; type: functional
How it was run: (§3)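 VSV-g-pseudotyped single-round HIV-1 luciferase vectors, produced in 293T cells, carrying WT or site-directed mutant IN (G118R, Y143R, N155H, G140S+Q148H, E138K+Q148K). HOS cells were pretreated 3 h at 37 °C with compound (10 μM to 0.0005 μM, 11 serial dilutions), infected, and incubated 48 h. Luciferase signal was normalized to no-compound infectivity, and EC50 was taken from regression fit. Ratios were formed from these EC50s.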

[10] = tested on: Human immunodeficiency virus 1; experiment: Ratio of raltegravir EC50 to compound EC50 for Human immunodeficiency virus 1 harboring integrase Y143R mutant; type: functional; how it was run: as §3
[11] = tested on: Human immunodeficiency virus 1; experiment: Ratio of raltegravir EC50 to compound EC50 for Human immunodeficiency virus 1 harboring integrase N155H mutant; type: functional; how it was run: as §3
[12] = tested on: Human immunodeficiency virus 1; experiment: Ratio of EC50 for Human immunodeficiency virus 1 harboring integrase G118R mutant to EC50 for wild-type Human immunodeficiency virus 1; type: functional; how it was run: as §3
[13] = tested on: Human immunodeficiency virus 1; experiment: Ratio of raltegravir EC50 to compound EC50 for Human immunodeficiency virus 1 harboring integrase G140S/Q148H double mutant; type: functional; how it was run: as §3

T1 sequence (Q7ZJM1 whole entry): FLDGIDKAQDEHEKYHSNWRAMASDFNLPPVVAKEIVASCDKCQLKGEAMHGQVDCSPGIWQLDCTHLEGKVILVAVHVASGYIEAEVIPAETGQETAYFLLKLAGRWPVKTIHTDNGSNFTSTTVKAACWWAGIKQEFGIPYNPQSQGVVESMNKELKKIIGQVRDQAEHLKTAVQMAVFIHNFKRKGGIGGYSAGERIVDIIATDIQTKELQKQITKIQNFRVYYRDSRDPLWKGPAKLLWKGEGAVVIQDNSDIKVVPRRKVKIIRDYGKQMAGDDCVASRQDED

SMILES	IC50 [1] [nM]	IC50 [2] [nM]	CC50 (HOS) [nM]	EC50 [3] [nM]	EC50 [4] [nM]	selectivity ratio [6]	EC50 [7] [nM]	also measured
O=C(NCc1ccc(F)cc1F)c1c(O)c2cccnc2[nH]c1=O	> 333000	7100	–	–	–	–	–	–
O=C(NCc1ccc(F)cc1F)c1cc2cccc(O)c2n(O)c1=O	43000	18000	–	–	–	–	–	–
O=C(NCc1ccc(F)c(Cl)c1)c1c(O)c2cccnc2[nH]c1=O	125000	7800	–	–	–	–	–	–
O=C(NCc1ccc(F)c(Cl)c1)c1c(O)c2cccnc2n(O)c1=O	4700	27	102000	148	35	2910	54	EC50 [5]: 489 nM
Cc1nnc(C(=O)NC(C)(C)c2nc(C(=O)NCc3ccc(F)cc3)c(O)c(=O)n2C)o1	–	–	> 100000	–	–	–	–	–
COc1cccc2cc(C(=O)NCc3ccc(F)cc3F)c(=O)n(O)c12	> 333000	> 333000	–	–	–	–	–	–
O=C(NCc1ccc(F)cc1F)c1cc2cccnc2n(O)c1=O	6100	41	> 250000	134	5.1	> 49000	–	EC50 [5]: 438 nM; Ratio EC50 [8]: 26
O=C(NCc1ccc(F)c(F)c1)c1cc2cccnc2n(O)c1=O	13600	17	> 250000	2200	62	> 4030	40	–
O=C(NCc1ccc(F)c(F)c1)c1c(O)c2cccnc2[nH]c1=O	93000	8100	–	–	–	–	–	–
O=C(NCc1ccc(F)c(F)c1)c1cc2cccc(O)c2n(O)c1=O	24000	780	–	–	–	–	–	–
O=C(NCc1ccc(F)cc1F)c1cc2ccccc2n(O)c1=O	> 333000	19700	–	–	–	–	–	–
O=C(NCc1ccc(F)c(F)c1)c1c(O)c2cccnc2n(O)c1=O	3600	40	192000	189	20	9600	45	EC50 [5]: 507 nM
O=C(NCc1ccc(F)c(Cl)c1)c1cc2cccnc2n(O)c1=O	9400	14	> 250000	90	38	> 6580	34	–
O=C(NCc1ccc(F)c(Cl)c1)c1cc2cccc(O)c2n(O)c1=O	17000	530	–	–	–	–	–	–
O=C(NCc1ccc(F)cc1F)c1c(O)c2cccnc2n(O)c1=O	1200	55	137000	31	6.2	22100	11	EC50 [5]: 308 nM; Ratio EC50 [9]: 10; Ratio EC50 [10]: 10; Ratio EC50 [11]: 10; Ratio EC50 [12]: 6; Ratio EC50 [13]: 10; Ratio EC50 [8]: 5

— ChEMBL document CHEMBL3124837, “Bicyclic 1-hydroxy-2-oxo-1,2-dihydropyridine-3-carboxamide-containing HIV-1 integrase inhibitors having high antiviral potency against cells harboring raltegravir-resistant integrase mutants” (J Med Chem, 2014)
